Drawing on ChEMBL document CHEMBL5042480, “3CL Protease Inhibitors with an Electrophilic Arylketone Moiety as Anti-SARS-CoV-2 Agents” (J Med Chem, 2022), this text covers Ki and Activity for three compounds.

A short description of test [1]: Competitive inhibition of recombinant C-terminal His-tagged SARS coronavirus 2 3CL protease using Boc-Abu-Tle-Leu-Gln-AMC as substrate incubated for 5 mins by plate reader analysis. Set-up: species or system Severe acute respiratory syndrome coronavirus 2. An outline of the steps: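 Competitive-inhibition kinetics: fluorogenic substrate at 15, 30, 45, 60 and 75 μM was combined with inhibitor at 0, 10, 20, 30, 40 and 50 nM, and product formation was monitored for 10 min. Data were analysed by Lineweaver–Burk plot and global fit to a competitive model. Three independent experiments were run.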

The next test has as its system SARS-CoV-2. Briefly: Antiviral activity against SARS coronavirus 2 infected in African green monkey Vero cells assessed as blockade of viral proliferation at 25 uM incubated for 48 hrs by cytopathic effect assay. The test is classed as functional, organism-based. Particulars: Severe acute respiratory syndrome coronavirus 2.
Test [2] can be described thus: Inhibition of recombinant C-terminal His-tagged SARS coronavirus 1 3CL protease using Boc-Abu-Tle-Leu-Gln-AMC as substrate incubated for 5 mins by Cheng-Prusoff equation analysis. Set-up: species or system Severe acute respiratory syndrome-related coronavirus.
Test [3] in a line: Inhibition of recombinant C-terminal His-tagged SARS coronavirus 2 3CL protease using Boc-Abu-Tle-Leu-Gln-AMC as substrate incubated for 5 mins by Cheng-Prusoff equation analysis. On the set-up: species or system Severe acute respiratory syndrome coronavirus 2. Put shortly: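 His-tagged 3CLpro (8 ng/μL final) was assayed in 50 mM MOPS pH 7.2 with 10 mM NaCl, 1 mM EDTA and 0.01% Triton X-100. Substrate was 50 μM final (about Km) and DMSO 4% final. Inhibitor and substrate were preincubated 5 min at 37 °C, then enzyme was added and fluorescence (ex 360/em 460 nm) read for 10 min. At least 11 concentrations were tested; IC50 came from nonlinear regression and Ki from Cheng–Prusoff. n = 3.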

pKi: −log10 of the molar value. Active and inactive are the calls of the source. No cut-off for these calls is given here. Where a SMILES comes first, the peptide text is derived from it. The star is where a group is joined. Cbz = O=C(OCc1ccccc1)*; CF3 = FC(F)(F)*

The term pKi denotes −log10 of the Ki, conventionally taken in molar units. For `CC(C)C[C@H](NC(=O)[C@@H](NC(=O)OCc1ccccc1)C(C)C)C(=O)N[C@@H](C[C@@H]1CCNC1=O)C(=O)c1nc2ccccc2s1`, the negative logarithm of the Ki (pKi) is 7.70 in test [1], 8.39 in test [2] and 7.84 in test [3]. Moreover, the outcome in the test with SARS-CoV-2 was Active.

On to `CC(C)C[C@H](NC(=O)[C@@H](NC(=O)[C@H](C)NC(=O)OCc1ccccc1)C(C)C)C(=O)N[C@@H](CCC(N)=O)C(=O)C(F)(F)F` (Cbz-AVLQ-CF3), for which, in test [2], the pKi was 3.87.

Turning to `CC(C)C[C@H](NC(=O)c1nc2ccccc2[nH]1)C(=O)N[C@@H](C[C@@H]1CCNC1=O)C(=O)c1nc2ccccc2s1`, the outcome with SARS-CoV-2 was Active. Further, the pKi in test [3] is 7.49.
